Test [1] has as its target T1, ATP-citrate synthase (Homo sapiens, UniProt P53396).
T1 sequence (P53396 whole entry): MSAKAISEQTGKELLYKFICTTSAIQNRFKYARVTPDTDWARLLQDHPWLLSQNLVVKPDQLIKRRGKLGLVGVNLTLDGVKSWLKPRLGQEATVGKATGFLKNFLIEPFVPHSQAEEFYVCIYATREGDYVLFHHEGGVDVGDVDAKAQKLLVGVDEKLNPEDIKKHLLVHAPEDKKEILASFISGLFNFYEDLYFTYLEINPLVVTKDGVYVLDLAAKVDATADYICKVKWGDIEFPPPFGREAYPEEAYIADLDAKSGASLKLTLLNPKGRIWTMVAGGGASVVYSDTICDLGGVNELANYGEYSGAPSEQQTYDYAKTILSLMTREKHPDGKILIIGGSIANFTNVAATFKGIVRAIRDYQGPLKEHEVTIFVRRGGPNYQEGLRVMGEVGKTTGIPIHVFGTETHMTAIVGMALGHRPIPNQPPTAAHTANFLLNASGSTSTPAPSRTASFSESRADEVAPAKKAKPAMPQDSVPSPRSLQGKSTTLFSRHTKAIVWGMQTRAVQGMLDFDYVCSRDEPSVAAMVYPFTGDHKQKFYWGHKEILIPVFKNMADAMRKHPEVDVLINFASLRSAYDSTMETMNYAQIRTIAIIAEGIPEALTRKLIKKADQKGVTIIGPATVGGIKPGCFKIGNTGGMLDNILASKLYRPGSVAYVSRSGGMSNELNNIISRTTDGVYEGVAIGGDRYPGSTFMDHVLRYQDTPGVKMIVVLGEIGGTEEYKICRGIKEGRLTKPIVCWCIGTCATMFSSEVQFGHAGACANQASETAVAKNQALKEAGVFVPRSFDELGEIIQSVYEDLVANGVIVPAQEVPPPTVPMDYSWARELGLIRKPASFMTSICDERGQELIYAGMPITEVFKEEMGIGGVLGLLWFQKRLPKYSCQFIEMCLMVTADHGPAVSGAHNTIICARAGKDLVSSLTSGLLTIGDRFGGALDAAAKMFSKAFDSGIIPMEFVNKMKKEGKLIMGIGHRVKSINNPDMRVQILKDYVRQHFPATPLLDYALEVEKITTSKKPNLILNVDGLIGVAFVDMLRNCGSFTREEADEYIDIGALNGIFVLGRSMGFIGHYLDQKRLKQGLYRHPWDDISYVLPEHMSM
The test is described as follows: (§1) Inhibitory activity against human recombinant ATP-Citrate Lyase activity was measured by the […] dehydrogenase catalyzed reduction of oxaloacetate by NADH. An outline of the steps:
(§2)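 Purified rat ACL or recombinant human ACL was assayed by coupling oxaloacetate formation to malate dehydrogenase reduction with NADH. Buffer: Tris 100 mM pH 8.0, MgCl2 10 mM, KCl 10 mM, DTT 10 mM, plus ATP and NADH. CoA was 200 μM, and citrate was added to 100 μM (its Km) to start the reaction. A340 decrease was followed over 20 min. Ki came from fitting v = Vmax/(2 + [I]/Ki), assuming citrate-competitive inhibition.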

Test [2] has as its system HepG2. The test is described as follows: Percent reduction of fatty acid synthesis in human hepatoma cell line HepG2 at 10 uM concentration. Further details: scale not given: the % may be the effect or the level left. It counts as functional. An outline of the steps: (§3)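 HepG2 cells were grown in DMEM with Hepes, bicarbonate, glutamine and 10% FCS to 80–90% confluence, then kept overnight serum-free. Vehicle or compound was added at the stated final concentration for 2.5 h. ³H2O (71 μCi/mmol) was present for the final 90 min. Synthesis rates came from ³H incorporated into cellular cholesterol or fatty acids, relative to vehicle control.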

Test [3] concerns HepG2. The test is described as follows: Percent control of ATP levels in human hepatoma cell line HepG2 at 30 uM concentration. It counts as functional. The method in brief: (§4)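 Serum-starved HepG2 cells (grown to 80–90% confluence in DMEM/10% FCS, then overnight without serum) were exposed to vehicle or compound at the stated final concentration for 2.5 h. Cellular ATP was then measured as a toxicity check and expressed as % of vehicle control.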

Test [4] concerns HepG2. As to the kind of experiment: Percent control of ATP levels in human hepatoma cell line HepG2 at 10 uM concentration. Format: functional. An outline of the steps: as §4
Test [5] has as its system HepG2. The test is described as follows: Percent reduction of cholesterol synthesis in human hepatoma cell line HepG2 at 10 uM concentration. It counts as functional. Further details: scale not given: the % may be the effect or the level left. The method in brief: as §3
The target of test [6] is T2, ATP-citrate synthase (Rattus norvegicus, UniProt P16638).
T2 sequence (P16638 whole entry): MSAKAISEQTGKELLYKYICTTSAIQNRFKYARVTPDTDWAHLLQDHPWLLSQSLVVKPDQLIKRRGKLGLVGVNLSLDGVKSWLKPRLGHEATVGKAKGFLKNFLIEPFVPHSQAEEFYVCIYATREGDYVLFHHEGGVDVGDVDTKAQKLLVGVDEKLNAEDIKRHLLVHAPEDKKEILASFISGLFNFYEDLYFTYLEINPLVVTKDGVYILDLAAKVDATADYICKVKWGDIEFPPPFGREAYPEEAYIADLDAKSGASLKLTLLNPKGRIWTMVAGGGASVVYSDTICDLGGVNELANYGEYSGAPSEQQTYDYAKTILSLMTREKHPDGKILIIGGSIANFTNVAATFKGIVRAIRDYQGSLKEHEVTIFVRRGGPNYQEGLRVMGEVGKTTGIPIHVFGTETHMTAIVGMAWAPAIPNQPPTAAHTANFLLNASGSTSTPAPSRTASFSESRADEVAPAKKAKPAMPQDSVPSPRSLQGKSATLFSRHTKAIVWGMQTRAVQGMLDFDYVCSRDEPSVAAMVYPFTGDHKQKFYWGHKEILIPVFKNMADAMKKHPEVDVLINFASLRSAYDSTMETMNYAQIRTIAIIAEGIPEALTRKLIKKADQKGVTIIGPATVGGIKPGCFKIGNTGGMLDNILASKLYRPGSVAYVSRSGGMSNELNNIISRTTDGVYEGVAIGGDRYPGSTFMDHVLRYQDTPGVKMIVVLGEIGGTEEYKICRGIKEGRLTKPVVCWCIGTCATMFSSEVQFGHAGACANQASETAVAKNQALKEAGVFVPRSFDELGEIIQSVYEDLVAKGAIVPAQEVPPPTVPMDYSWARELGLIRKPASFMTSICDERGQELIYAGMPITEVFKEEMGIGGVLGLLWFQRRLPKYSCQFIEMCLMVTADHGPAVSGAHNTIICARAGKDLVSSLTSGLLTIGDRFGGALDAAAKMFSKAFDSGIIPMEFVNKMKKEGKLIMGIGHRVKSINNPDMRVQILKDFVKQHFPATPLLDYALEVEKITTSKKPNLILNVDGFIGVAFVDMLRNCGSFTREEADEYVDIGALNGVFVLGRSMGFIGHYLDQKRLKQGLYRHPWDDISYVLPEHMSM
As to the kind of experiment: Inhibition of recombinant ATP-Citrate Lyase activity as […] dehydrogenase catalyzed reduction of oxaloacetate by NADH. The conditions noted are these: in the assay text read “purified rat ATP-Citrate Lyase” for “recombinant ATP-Citrate Lyase”. An outline of the steps: as §2

Test [7] has as its system HepG2. The test is described as follows: Percent reduction of fatty acid synthesis in human hepatoma cell line HepG2 at 100 uM concentration. It counts as functional. Further details: scale not given: the % may be the effect or the level left. An outline of the steps: as §3
For test [8], the system named is HepG2. The test is described as follows: Percent reduction of cholesterol synthesis in human hepatoma cell line HepG2 at 100 uM concentration. Format: functional. Further details: scale not given: the % may be the effect or the level left. The method in brief: as §3
Test [9] deals with HepG2. As to the kind of experiment: Percent control of ATP levels in human hepatoma cell line HepG2 at 100 uM concentration. It counts as functional. The method in brief:
as §4

Test [10] has as its target T3, ATP-citrate synthase (Homo sapiens) (UniProt P53396).
T3 sequence (whole entry): T1 sequence (P53396 whole entry)
The test is described as §1. The following applies: concentration not given here. An outline of the steps:
as §2

Test [11] relates to HepG2. As to the kind of experiment: Percent reduction of cholesterol synthesis in human hepatoma cell line HepG2 at 20 uM concentration. It counts as functional. Also on record: scale not given: the % may be the effect or the level left. The method in brief:
as §3

Test [12] concerns HepG2. As to the kind of experiment: Percent control of ATP levels in human hepatoma cell line HepG2 at 20 uM concentration. It counts as functional. The method in brief:
as §4

In test [13] the test system is HepG2. The test is described as follows: Percent reduction of fatty acid synthesis in human hepatoma cell line HepG2 at 1000 uM concentration. It counts as functional. An outline of the steps: as §3
Test [14] concerns HepG2. The test is described as follows: Percent reduction of cholesterol synthesis in human hepatoma cell line HepG2 at 1000 uM concentration. Format: functional. The method in brief: as §3
For test [15], the system named is HepG2. As to the kind of experiment: Percent control of ATP levels in human hepatoma cell line HepG2 at […] uM concentration. Format: functional.
Test [16] relates to HepG2. The test is described as follows: Percent reduction of fatty acid synthesis in human hepatoma cell line HepG2 at 20 uM concentration. Format: functional. Also on record: scale not given: the % may be the effect or the level left. An outline of the steps: as §3
The subject of test [17] is HepG2. The test is described as follows: Percent control of ATP levels in human hepatoma cell line, HepG2 at 1000 uM concentration. Format: functional. An outline of the steps: as §4
Test [18] concerns HepG2. The test is described as follows: Percent reduction of cholesterol synthesis in human hepatoma cell line, HepG2 at 1000 uM concentration. Format: functional. Further details: scale not given: the % may be the effect or the level left. The method in brief:
as §3

Test [19] has as its system HepG2. As to the kind of experiment: Percent reduction of fatty acid synthesis in human hepatoma cell line, HepG2 at 1000 uM concentration. Format: functional. Also on record: scale not given: the % may be the effect or the level left. The method in brief:
as §3

The Ki is a dissociation constant, usually derived from enzyme kinetics or from competition with a known ligand. With `O=C(O)CC(O)(CSCCCCCCc1c(Cl)cncc1Cl)C(=O)O` (stereo not given), in test [1], the Ki turned out to be 121 µM.
`COC(=O)CC(CSCCCCCCc1ccc(Cl)cc1Cl)C(=O)OC` (stereo not given): the Control in test [2] was found to be 105%; in test [3], 91%; in test [4] it was 96%; in test [5] it was 78%.
For `O=C(O)CC(O)(CSCCCc1ccc(Cl)cc1Cl)C(=O)O` (stereo not given), in [6], the Ki was determined as 390 µM.
`CCOC(=O)CC(O)(CSCCCCCCc1ccc(Cl)cc1Cl)C(=O)OCC` (stereo not given): the Control turned out to be 6% in [7]; 3% in test [8]; 86% in test [3]; 81% in test [9]; 91% in test [4].
In general, inhibition refers to the drop in the measured response relative to a control, in per cent. Turning to `O=C(O)CC(O)(CSCCCCCCc1ccncc1)C(=O)O` (stereo not given), the inhibition in test [10] was 20%.
As to `O=C(O)CC(O)(CSCCCCCCc1ccc(F)cc1F)C(=O)O` (stereo not given), the Ki in test [6] was 270 µM.
Consider `O=C(O)CC(O)(CSCCCCCCc1ccccc1[N+](=O)[O-])C(=O)O` (stereo not given), for which the Ki in test [6] was found to be 75 µM.
Take `O=C(O)CC(O)(CSCCCCCc1ccc(Cl)cc1Cl)C(=O)O` (stereo not given): the Control in [11] was found to be 104%; in [12], 102%; in [15], 84%; in test [16], 96%. Besides, in test [6], the Ki came out at 6.8 µM. For the same compound, the “Fatty acid synthesis (% of vehicle control)” value in test [13] was 16%. Also, the “Cholesterol synthesis (% of vehicle control)” value in test [14] amounted to 14%.
For `O=C(O)CC(O)(CSCCCCCCc1ccc(Cl)cc1Cl)C(=O)O` (stereo not given), the Control is 100% in test [17], 116% in test [18] and 107% in test [19]. The Ki in test [6] amounted to 3.3 µM.

For the origin of these results see ChEMBL document CHEMBL1129688, “ATP-citrate lyase as a target for hypolipidemic intervention. Design and synthesis of 2-substituted butanedioic acids as novel, potent inhibitors of the enzyme” (J Med Chem, 1996).
